Consider 3 molecules from ChEMBL document CHEMBL5712903, “Limitations of current in vitro models for testing the clinical potential of epigenetic inhibitors for treatment of pediatric ependymoma” (Oncotarget, 2018).

pIC50: −log10 of the molar value. Calls of active or inactive are those of the source. The rule behind the calls is not given here.

The target in data set [1] is Histone-lysine N-methyltransferase EZH2 (Homo sapiens) (UniProt Q15910). The data set is described as follows: Inhibition of EZH2 in human BXD-1425EPN cells assessed as decrease in cell viability at 2.5 to 80 uM incubated for 72 hrs in presence of vorinostat by MTT assay. Particulars: dose 2.5-80 µM.
For data set [2] the target is unchanged. Nature of the data set: Inhibition of EZH2 in human DKFZ-EP1 cells assessed as increase in cell death incubated for 120 hrs by LDH release assay. It is filed as cell-based. The procedure, abridged:
(§1)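 GSK343 or vehicle was added to cells plated in 96 wells the previous day. Drug was replenished after 72 hrs, and cell death was measured by LDH release kit at 120 hrs. Each condition in triplicate, three independent repeats.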

For data set [3] the target is unchanged. The data set is described as follows: Inhibition of EZH2 in human EPN1 cells assessed as increase in cell death incubated for 120 hrs by LDH release assay. It is filed as cell-based. The procedure, abridged: as §1
For data set [4] the target is unchanged. Nature of the data set: Inhibition of EZH2 in human EPN1 cells assessed as increase in decitabine induced cytotoxicity at 2.5 to 80 uM measured after 96 hrs in presence of decitabine by MTT assay. It counts as cell-based. Particulars: dose 2.5-80 µM. In outline:
(§2)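 Cells were pretreated 48 hrs with decitabine, then GSK343 was added and incubation continued for a further 96 hrs before MTT viability was read. Drugs were at a fixed ratio from single-agent IC50s (0.125–4 times IC50). Triplicates, three independent repeats, % versus vehicle.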

For data set [5] the target is unchanged. Nature of the data set: Inhibition of EZH2 in human EPN1 cells assessed as decrease in cell viability at 2.5 to 80 uM incubated for 72 hrs in presence of vorinostat by MTT assay. Particulars: dose 2.5-80 µM.
A short description of data set [6]: Cytotoxicity against human fetal NSC assessed as reduction in cell vaibility incubated for 48 hrs by alamar blue assay. Particulars: human fetal neural stem cells (NSC).
Data set [7] addresses Histone-lysine N-methyltransferase EZH2 (Homo sapiens) (UniProt Q15910). The data set is described as follows: Inhibition of EZH2 in human EPN9 cells assessed as increase in cell death incubated for 120 hrs by LDH release assay. It is filed as cell-based. In outline:
as §1

Data set [8] has the same target. The data set is described as follows: Inhibition of EZH2 in human DKFZ-EP1 cells assessed as increase in decitabine induced cytotoxicity at 2.5 to 40 uM measured after 96 hrs in presence of decitabine by MTT assay. It is filed as cell-based. The settings on record: dose 2.5-40 µM. In outline:
as §2

For data set [9] the target is unchanged. Nature of the data set: Inhibition of EZH2 in human BXD-1425EPN cells assessed as increase in decitabine induced cytotoxicity at 2.5 to 80 uM measured after 96 hrs in presence of decitabine by MTT assay. It is filed as cell-based. The settings on record: dose 2.5-80 µM. The procedure, abridged:
as §2

For data set [10] the target is unchanged. Nature of the data set: Inhibition of EZH2 in human EPN9 cells assessed as increase in decitabine induced cytotoxicity at 2.5 to 80 uM measured after 96 hrs in presence of decitabine by MTT assay. It is filed as cell-based. Particulars: dose 2.5-80 µM. The procedure, abridged:
as §2

Data set [11] shares this target. The data set is described as follows: Inhibition of EZH2 in human BXD-1425EPN cells assessed as increase in cell death incubated for 120 hrs by LDH release assay. It counts as cell-based. In outline: as §1
A short description of data set [12]: Antiproliferative activity against human EPN1 cells assessed as reduction in cell viability incubated for 144 hrs by MTT assay. It counts as functional, cell-based. Particulars: EPN1, 144 h. In outline: (§3)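 Ependymoma cells were seeded in 96-well plates and left overnight, then given decitabine or DMSO vehicle. Decitabine was replenished at 24 and 48 hrs, and MTT viability was read 144 hrs after the start. BXD-1425EPN and DKFZ-EP1 were grown in DMEM with 10% FBS; EPN1, EPN8, EPN9 and EPN10 in DMEM with 15% FBS. Triplicates, three independent repeats, % viable versus vehicle; IC50 estimated from dose-response curves.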

A short description of data set [13]: Antiproliferative activity against human EPN8 cells assessed as reduction in cell viability incubated for 144 hrs by MTT assay. It is filed as functional, cell-based. The settings on record: EPN8, 144 h. The procedure, abridged:
as §3

The next data set has as its system EPN1. The data set is described as follows: Induction of cell death in human EPN1 cells incubated for 144 hrs by LDH release assay. It counts as functional, cell-based. The procedure, abridged:
(§4)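 LDH cytotoxicity kit read-out of cell death after 144 hrs of decitabine or vehicle exposure. Cells were plated in 96 wells and left overnight before dosing, with decitabine replenished at 24 and 48 hrs. Triplicates in three independent repeats. All drugs were dissolved in DMSO.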

The nature of data set [14]: Antiproliferative activity against human EPN10 cells assessed as reduction in cell viability incubated for 144 hrs by MTT assay. It counts as functional, cell-based. The settings on record: EPN10, 144 h. The procedure, abridged: as §3
Data set [15] is described as follows: Antiproliferative activity against human DKFZ-EP1 cells assessed as reduction in cell viability incubated for 144 hrs by MTT assay. It counts as functional, cell-based. Particulars: DKFZ-EP1, 144 h. In outline: as §3
The next data set relates to BXD-1425EPN. The data set is described as follows: Induction of cell death in human BXD-1425EPN cells incubated for 144 hrs by LDH release assay. It counts as functional, cell-based. In outline:
as §4

The subject of the next data set is EPN9. Nature of the data set: Induction of cell death in human EPN9 cells incubated for 144 hrs by LDH release assay. It is filed as functional, cell-based. In outline: as §4
A short description of data set [16]: Antiproliferative activity against human BXD-1425EPN cells assessed as reduction in cell viability incubated for 144 hrs by MTT assay. It is filed as functional, cell-based. The procedure, abridged: as §3
Data set [17] can be described thus: Antiproliferative activity against human EPN9 cells assessed as reduction in cell viability incubated for 144 hrs by MTT assay. The settings on record: EPN9, 144 h. It counts as functional, cell-based. The procedure, abridged:
as §3

In the next data set the test system is DKFZ-EP1. The data set is described as follows: Induction of cell death in human DKFZ-EP1 cells incubated for 144 hrs by LDH release assay. It is filed as functional, cell-based. The procedure, abridged: as §4

Chain of Histone-lysine N-methyltransferase EZH2 (Homo sapiens) (Q15910 whole entry, looked up): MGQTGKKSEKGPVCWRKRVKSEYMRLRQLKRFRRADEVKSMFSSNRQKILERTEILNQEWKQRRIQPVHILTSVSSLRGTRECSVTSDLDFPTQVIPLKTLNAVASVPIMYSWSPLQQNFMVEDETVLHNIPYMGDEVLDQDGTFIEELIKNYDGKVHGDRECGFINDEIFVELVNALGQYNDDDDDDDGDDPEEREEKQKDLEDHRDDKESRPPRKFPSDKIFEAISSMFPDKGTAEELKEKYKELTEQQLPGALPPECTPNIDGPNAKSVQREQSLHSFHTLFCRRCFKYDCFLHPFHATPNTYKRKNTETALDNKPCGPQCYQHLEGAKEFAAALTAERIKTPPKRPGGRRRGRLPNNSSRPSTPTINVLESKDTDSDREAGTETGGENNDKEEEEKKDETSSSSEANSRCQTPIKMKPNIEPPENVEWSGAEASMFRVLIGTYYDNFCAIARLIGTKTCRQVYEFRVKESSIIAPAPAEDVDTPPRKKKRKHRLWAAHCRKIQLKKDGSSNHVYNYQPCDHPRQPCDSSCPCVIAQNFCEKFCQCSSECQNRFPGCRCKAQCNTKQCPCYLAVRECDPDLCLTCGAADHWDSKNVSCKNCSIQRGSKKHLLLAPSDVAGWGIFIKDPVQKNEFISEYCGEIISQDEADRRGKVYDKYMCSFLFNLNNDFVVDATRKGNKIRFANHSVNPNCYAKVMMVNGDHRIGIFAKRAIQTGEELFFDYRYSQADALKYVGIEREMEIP

Take `CCCc1cc(C)[nH]c(=O)c1CNC(=O)c1cc(-c2ccnc(N3CCN(C)CC3)c2)cc2c1cnn2C(C)C`: the inhibition entry in data set [1], in [2], in [3], in [5], in data set [7] and in data set [11] was “Active” throughout. Further, the inhibition entry in data set [4], in [8], in data set [9] and in data set [10] was “inactive” each time. In addition, the IC50 at 48 h in [6] came out at 9000 nM.

`Nc1ncn([C@H]2C[C@H](O)[C@@H](CO)O2)c(=O)n1` [DECITABINE]: the pIC50 in data set [12] was at most 7.30; in data set [13], 7.30; in data set [14], at most 7.30; in data set [15], at most 7.30; in [16], 6.40; in [17] it was at most 7.30. Moreover, the result in the data set with EPN1, in the data set with BXD-1425EPN, in the data set on EPN9 and in the data set with DKFZ-EP1 was inactive.

In the case of `Cc1[nH]c2ccccc2c1CCNCc1ccc(/C=C/C(=O)NO)cc1` [PANOBINOSTAT], the IC50 at 48 h in [6] was determined as 80 nM.
